# HKDC1 inhibitor: HKDC1 (human) hexokinase inhibition. Q2TB90. recombinant HKDC1, G6PDH/diaphorase resazurin coupled fluorescence. inhibition, % at 20 µM. 340,000 compounds, 0.16% hits;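 active = inhibition above about 35% when tested at 20 µM, limit read from the data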;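 also: plate controls were DMSO wells with enzyme for no effect and DMSO wells lacking enzyme for full effect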
#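 Assay system: recombinant HKDC1 hexokinase; detection: coupled resazurin fluorescence, excitation 525 nm, emission 613 nm; benchmarks: DMSO-plus-enzyme-mix negative control, buffer-substituted positive control; compound dosing: single 20 µM dose; schedule: 90 min at room temperature in dark; also added: glucose plus 1 mM ATP as hexokinase substrates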
# Scp1 inh: Scp-1 (human) phosphatase inhibition. 340,000 compounds, 0.88% hits. Q9GZU7. Recombinant Scp1, phosphopeptide, malachite green phosphate absorbance. inhibition, % at 20 µM;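 active = inhibition above about 50% at 20 µM, limit read from the data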;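 also: plate controls were DMSO wells with enzyme for no effect and wells lacking enzyme for full effect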
#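 Test system: SCP-1 phosphatase catalytic domain, residues 76-261 | Compound dosing: One concentration, 20 µM, with 1.0% DMSO | Schedule: 45 min room-temperature reaction, 5 min colour, 30 min stabiliser | Detection: Absorbance at 630 nm | Read-out basis: % inhibition of SCP-1 phosphate liberation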
# LMPTP block: LMPTP (human) inhibition | recombinant LMPTP-A, OMFP fluorogenic substrate, fluorescence intensity | inhibition, % at 20 µM | 360,000 compounds, 0.22% hits;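 active = compounds that cut the enzyme signal by at least half of the control window in the single-dose screen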;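 also: plate controls were DMSO wells with enzyme plus substrate for no effect and substrate without enzyme for full effect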
#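 Test system: LMPTP-A, protein tyrosine phosphatase of low molecular weight; Input: 0.625 nM enzyme; Incubation: 50 min dark incubation at room temperature; Signal: endpoint fluorescence intensity from OMFP dephosphorylation; Read-out basis: % inhibition versus control wells.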
# STEP inh: blocks human striatal-enriched tyrosine phosphatase. P54829. 360,000 compounds, 0.25% hits. AID 588621. inhibition, % at 20 µM. recombinant STEP, OMFP fluorogenic substrate, fluorescence;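 active = inhibition at 20 µM, scaled per plate between control wells, above about 37%, limit read from the data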;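 also: 0% = DMSO with enzyme and substrate and 100% = substrate only without enzyme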
#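 Also added – OMFP at 25 µM · Test system – STEP tyrosine phosphatase · Technique – FITC-channel fluorescence of OMFP product · Schedule – 20 min at room temperature, dark · Evaluation – control-normalized % inhibition with plate pattern correction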
# SUMO1 PPI mod: modulators of human SUMO1-mediated protein-protein interactions. P63165. SUMO1 binding to a labelled peptide, TR-FRET, 1 h. inhibition, % at 20 µM. 360,000 compounds, 0.33% hits. AID 602429; in the data active = inhibition above about 37%
# DNMT1 inh: inhibitors of human DNMT1 | P26358 | DNMT1 molecular beacon, Hinp1I cleavage, fluorescence | inhibition (reported as % activation of signal), % at 10 µM | 360,000 compounds, 0.83% hits; in the data active = inhibition above about 50%
# Scp-1 conf: Scp-1 (human) inhibition, single-dose confirmed; AID 540281; inhibition, % at 20 µM; recombinant SCP-1 catalytic domain, phosphate release, malachite green absorbance; shares compounds with Scp1 inh; 2,500 compounds, 61% hits;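 also: plate controls were DMSO with enzyme for no effect and buffer wells lacking enzyme for full effect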
# Scp-1 MG ctr: interferes with malachite green readout, flagging false Scp-1 hits; shares compounds with Scp1 inh; Colorimetric interference counterscreen, malachite green absorbance 630 nm; apparent inhibition (interference), % at 20 µM; 2,500 tested, under 10 active; AID 540313;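 also: compounds added after enzyme reaction finished so only phosphate colour detection is probed; plate controls were DMSO wells with completed Scp-1 reaction for no effect and substrate wells lacking enzyme for full effect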
# Scp1 DSF: validation of human Scp-1 inhibitors by thermal shift binding. shares compounds with Scp1 inh. Recombinant SCP1, Sypro Orange thermal shift Tm. thermal shift relative to vanadate control, % at 40 µM. 1,500 compounds, 25% hits. AID 540329;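 active = substances whose mean melting-temperature shift, as a percentage of the reference inhibitor's shift, reaches about 5.3%, limit read from the data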;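 also: 0% = Tm of DMSO wells and 100% = Tm with sodium orthovanadate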
# * hit, by the source's call; x = no result given. Hits are enriched below; roughly 1.8% of the tested compounds scored in any of these assays.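 The calls were made as follows, unless noted: active = inhibition of at least 30% at 20 µM; inactive = the rest.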
SMILES,HKDC1 inhibitor,Scp1 inh,LMPTP block,STEP inh,SUMO1 PPI mod,DNMT1 inh,Scp-1 conf,Scp-1 MG ctr,others
Cc1ccc(S(=O)(=O)NCCN2CCNC2=O)cc1,-2,-8,0,-2,-4,1,x,x,
Cn1c(=O)c(C(=O)CN2CC(=O)Nc3ccccc32)c(N)n(Cc2ccccc2)c1=O,-3,-7,0,0,2,2,-7,-11,
CC(=O)N(C)c1ccc(NC(=O)COc2ccc(Br)cc2C)cc1,-6,-7,0,2,1,1,x,x,
CN(C)S(=O)(=O)c1cccc(C(=O)OCC(=O)Nc2sccc2C(N)=O)c1,0,57*,17,9,20,9,4,0,
C[C@H](CO)N1C[C@H](C)[C@@H](CN(C)C(=O)c2ccccc2)OCc2cnnn2CCCC1=O,x,x,-2,0,-1,-5,x,x,
CC(C)(C)C(=O)O/N=C1/C(=O)N(c2ccccc2)c2ccccc21,6,89*,4,13,-17,22,74*,-15,Scp1 DSF=-16
O=C(CSc1nnc(-c2ccccc2F)n1C1CCCCC1)Nc1cc(C(=O)O)ccc1Cl,2,0,-1,-1,9,-2,x,x,
CC(=O)N1CCN(C(=O)COC(=O)/C=C/c2ccc(C(F)(F)F)cc2)CC1,-5,-3,-2,-3,-25,2,x,x,
CC(=O)c1cccc(NC(=O)COc2cc3oc(=O)c(CC(C)O)c(C)c3cc2Cl)c1 (stereo not drawn),2,51*,3,-1,-6,9,46*,-13,Scp1 DSF=-20
CC(C)(C)c1ccc(C(=O)Nc2cccc(-n3cnnn3)c2)cc1,5,-13,1,0,0,-1,x,x,
CC(C)(C)OC(=O)N1CCCC1C(=O)NCCc1ccccc1 (stereo not drawn),3,97*,-3,-2,-4,2,-4,-5,
C=CCn1c(=O)[nH]c2nc3cc(N=CN(C)C)c(C)cc3nc2c1=O,3,-12,0,-10,-35,12,x,x,
O=C(N/N=C/c1cc([N+](=O)[O-])ccc1O)c1ccc2c(c1)OCCO2,-8,64*,4,6,-12,-3,48*,-6,Scp1 DSF=-3
Cc1onc(-c2ccccc2)c1C(=O)OCC(=O)Nc1ccc(OC(F)(F)F)cc1,2,-7,5,-2,4,-23,x,x,
O=C(CCN1C(=O)S/C(=C\c2ccc(Cl)cc2)C1=O)Nc1ccc(C(=O)O)cc1,4,80*,12,8,-23,1,72*,-13,Scp1 DSF=-4
CS(=O)(=O)N1Cc2cc(C(=O)NCC3CC3)nc(-c3cccc(-c4cccnc4)c3)c2[C@H]1CCO,x,x,1,x,0,x,x,x,
O=C(Nc1ccccc1N1CCOCC1)c1ccc2c(c1)OCCO2,-8,-6,0,0,-1,0,x,x,
CC(C)NC(=O)c1cc2c(=O)n3ccccc3nc2s1,-6,64*,0,-4,5,-3,-19,-19,
Cc1c(C(=O)NCc2ccc3c(c2)OCCO3)sc(=O)n1Cc1cccc(C(F)(F)F)c1,x,x,3,2,2,-1,x,x,
CC(=O)c1ccc(S(=O)(=O)Oc2ccc(C(=O)O)cc2Cl)cc1,-3,53*,-1,-4,4,25,24,-6,
Fc1ccc2cnc(-c3ccccc3)c(-c3cccc(C(F)(F)F)c3)c2c1,10,65*,3,0,0,11,6,-6,
CC(C)NC(=O)Nc1ccc2c(c1)C(=O)N([C@H](C)CO)C[C@H](C)[C@@H](CN(C)C(=O)NC(C)C)O2,-2,56*,0,1,3,-3,19,1,
COc1cccc(N2[C@@H](CC(=O)O)c3cc(C(F)(F)F)ccc3S2(=O)=O)c1,2,104*,0,-2,9,15,69*,-19,Scp1 DSF=3
